Reference: ChEMBL document CHEMBL4020840, “Synthesis and Biological Evaluation of Selenium-Containing 4-Anilinoquinazoline Derivatives as Novel Antimitotic Agents” (J Med Chem, 2018)
Activity calls are given as the source filed them. The calls are words filed in the database; no cut-off is given here.

Assays:
MGC-803 = experiment: Induction of morphological changes in human MGC803 cells at 2 to 8 nM after 48 hrs by confocal microscopic method; assay type: functional, cell-based
In short: (§1)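 Human cancer cells were treated at the indicated concentrations, or 0.01% DMSO vehicle, for 48 h. Cells were then fixed and their morphology was examined by microscopy with a 20× objective.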

HeLa [1] = experiment: Disruption of microtubule network in human HeLa cells at 4 to 8 nM after 12 hrs by Hoechst 33342 staining based laser scanning confocal microscopic method; assay type: cell-based
In short: (§2)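 A549 and HeLa cells at 3 × 10⁵ per confocal dish, grown 24 h, then exposed to compound (2, 4 or 8 nM) or 0.01% DMSO for 12 h. Fixed in 4% paraformaldehyde at 37 °C for 15 min, permeabilised with 0.5% Triton X-100, blocked with 10% goat serum. Stained with mouse anti-tubulin at 4 °C overnight, then Alexa-Fluor 488 secondary; Hoechst 33342 nuclear stain; confocal imaging.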

A549 [2] = experiment: Induction of apoptosis in human A549 cells assessed as upregulation of Bax level at 2 to 4 nM after 24 to 48 hrs by Western blot method; assay type: functional, cell-based
In short: (§3)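 A549 seeded in 60 mm dishes at 5 × 10⁵ cells and treated for 24 or 48 h. Lysed in RIPA buffer on ice for 30 min and spun at 12 500g. Protein measured by BCA; 40 μg run on 8−12% SDS−PAGE and moved to nitrocellulose. Blocked in 5% milk, primary antibodies at 4 °C overnight, HRP secondary 2 h, ECL detection.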

HeLa [3] = experiment: Induction of morphological changes in human HeLa cells at 2 to 8 nM after 48 hrs by confocal microscopic method; assay type: functional, cell-based; in short: as §1
A549 [4] = experiment: Induction of mitochondrial membrane disruption in human A549 cells at 2 to 8 nM after 48 hrs by JC1/Hoechst 33342 staining based flow cytometry; assay type: functional, cell-based
A549 [5] = experiment: Induction of apoptosis in human A549 cells assessed as upregulation of Bad level at 2 to 4 nM after 24 to 48 hrs by Western blot method; assay type: functional, cell-based; in short: as §3
A549 [6] = experiment: Cell cycle arrest in human A549 cells assessed as accumulation at G2/M phase up to 24 hrs by propidium iodide staining based flow cytometry; assay type: functional
In short: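 A549 seeded in six-well plates at 3 × 10⁵ cells/well and treated for 12 or 24 h; vehicle 0.01% DMSO. Cells fixed overnight in ice-cold 70% ethanol, treated with RNase A at 37 °C for 30 min, then stained with PI at 4 °C for 30 min. About 10 000 events acquired by flow cytometry at 488 nm; three experiments.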

A549 [7] = experiment: Disruption of microtubule network in human A549 cells at 4 to 8 nM after 12 hrs by Hoechst 33342 staining based laser scanning confocal microscopic method; assay type: cell-based; in short: as §2
MCF7 = experiment: Induction of morphological changes in human MCF7 cells at 2 to 8 nM after 48 hrs by confocal microscopic method; assay type: functional, cell-based; in short: as §1
A549 [8] = experiment: Antimigratory activity against human A549 cells assessed as suppression of wound healing at 4 nM after 24 hrs by phase contrast microscopic method; assay type: functional, cell-based
In short: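 Scratch wound assay: A549 plated at 5 × 10⁴ cells/dish and grown 24 h before scraping with a 10 μL tip. Medium then swapped to serum-free DMEM containing compound (4 nM) for 24 h. After a PBS wash, wound images taken at 0 and 24 h; at least three independent experiments.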

A549 [9] = experiment: Induction of ROS generation in human A549 cells at 2 to 8 nM after 12 hrs by DCFH-DA staining based fluorescence microscopic method; assay type: functional, cell-based
In short: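 A549 plated at 3 × 10⁵ cells/well and grown 24 h, then exposed to compound (2, 4, 8 nM) for 12 h. Loaded with DCFH-DA in fresh medium at 37 °C for 30 min and washed three times with PBS. DCF fluorescence read at excitation 488 and emission 525 nm. Images taken after Hoechst 33342 nuclear staining.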

Sus scrofa = organism: Sus scrofa; experiment: Inhibition of porcine brain tubulin polymerization measured every 60 secs for 90 mins by DAPI staining based fluorescence assay
In short: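 Purified tubulin was tested in a kit assay. Final buffer: 80 mM PIPES sesquisodium (pH 6.9), 2.0 mM MgCl₂, 0.5 mM EGTA, 1 mM GTP, 10.2% glycerol. Compound (0.1–10 μM) was prewarmed at 37 °C for 1 min before tubulin was added. DAPI reporter fluorescence (ex 340 / em 410 nm) was read every 60 s for 90 min. Area under the curve gave percent inhibition versus control and the IC50.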

HeLa [10] = experiment: Disruption of microtubule network in human HeLa cells at 2 nM after 12 hrs by Hoechst 33342 staining based laser scanning confocal microscopic method; assay type: cell-based; in short: as §2
A549 [11] = experiment: Induction of apoptosis in human A549 cells assessed as downregulation of Bcl2 level at 2 to 4 nM after 24 to 48 hrs by Western blot method; assay type: functional, cell-based; in short: as §3
A549 [12] = experiment: Disruption of microtubule network in human A549 cells at 2 nM after 12 hrs by Hoechst 33342 staining based laser scanning confocal microscopic method; assay type: cell-based; in short: as §2

In the case of `C[Se]c1ccc(N(C)c2nc(C)nc3ccccc23)cc1`, the Activity (MGC-803) is reported as “Active”, the Activity (HeLa [1]) is reported as “Active” and the Activity (A549 [2]) is reported as “Active”. The Activity (HeLa [3]) was “Active”, the Activity (A549 [4]) was “Active” and the Activity (A549 [5]) was “Active”. The Activity (A549 [6]) was “Dose-dependent effect”, the Activity (A549 [7]) was “Active” and the Activity (MCF7) was “Active”. The Activity (A549 [8]) was “Active”, the Activity (A549 [9]) was “Active” and the inhibition (Sus scrofa) was “Dose-dependent effect”. The Activity (HeLa [10]) was “inactive”, the Activity (A549 [11]) was “Active” and the Activity (A549 [12]) was “inactive”.
